Laboratory results from article PMC3717983 (Journal of medicinal chemistry, 2013).
Values joined by “and” are separate entries in the source; they are usually repeats but may differ in a detail not shown here. Identical values can stand only once. Like-named read-outs stand apart in the source and are kept apart here. Marks after values point to notes of the source that are not given here.

Key:
Format in all cases: biochemical
[1] = molecular target: T1, human α-thrombin (Homo sapiens, UniProt P00734); settings: for logIC50 / HS (Hill slope): pH 7.4, 25 °C, Spectrozyme TH
[2] = molecular target: T1, human α-thrombin
Summary of the method: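 Human α-thrombin (5 nM) was preincubated with fixed test compound concentrations (0–9.90 μM), either overnight at 25 °C or 2 h at 37 °C, in 20 mM Tris-HCl pH 7.4 with 100 mM NaCl, 2.5 mM CaCl2 and 0.1% PEG8000. Initial rates of Spectrozyme TH hydrolysis (2–80 μM) were read at 405 nm, at under 10% substrate consumption. Standard Michaelis-Menten fit gave KM and VMAX.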

[3] = molecular target: T1, human α-thrombin; test: Thrombin inhibition by 9a in presence of exosite 1 or exosite 2 ligands
[4] = molecular target: recombinant wild-type thrombin (rWT) (Homo sapiens, UniProt P00734); test: Inhibition of recombinant thrombin, S2238 hydrolysis assay; settings: overnight 25 °C
Summary of the method: (§1)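 Recombinant wild-type and Ala-mutant thrombins were made in […] form by PCR mutagenesis, expressed in BHK cells, HPC4 immunoaffinity-purified and activated. Active-site concentration came from amidolytic assay and antithrombin titration. Enzyme (1.5–7.5 nM final) was incubated with test compound overnight at 25 °C in pH 7.4 Tris buffer. S2238 was added and initial rate read at 405 nm. At least 9–10 concentrations were fitted by logistic equation for apparent IC50, HS, Y0 and YM. Mutant IC50 is expressed relative to recombinant wild type.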

[5] = molecular target: R93A thrombin (Homo sapiens, UniProt P00734, R452A); test: as above; settings: overnight 25 °C
Summary of the method: as §1

[6] = molecular target: R97A thrombin (Homo sapiens, UniProt P00734, R456A); test: as above; settings: overnight 25 °C
Summary of the method: as §1

[7] = molecular target: R101A thrombin (Homo sapiens, UniProt P00734, R461A); test: as above; settings: overnight 25 °C
Summary of the method: as §1

[8] = molecular target: R126A thrombin (Homo sapiens, UniProt P00734, R486A); test: as above; settings: overnight 25 °C
Summary of the method: as §1

[9] = molecular target: R165A thrombin (Homo sapiens, UniProt P00734, R533A); test: as above; settings: overnight 25 °C
Summary of the method: as §1

[10] = molecular target: K169A thrombin (Homo sapiens, UniProt P00734, K537A); test: as above; settings: overnight 25 °C
Summary of the method: as §1

[11] = molecular target: R173A thrombin (Homo sapiens, UniProt P00734, R541A); test: as above; settings: overnight 25 °C
Summary of the method: as §1

[12] = molecular target: R175A thrombin (Homo sapiens, UniProt P00734, R543A); test: as above; settings: overnight 25 °C
Summary of the method: as §1

[13] = molecular target: R233A thrombin (Homo sapiens, UniProt P00734, R608A); test: as above
Summary of the method: as §1

[14] = molecular target: K235A thrombin (Homo sapiens, UniProt P00734, K610A); test: as above; settings: overnight 25 °C
Summary of the method: as §1

[15] = molecular target: K236A thrombin (Homo sapiens, UniProt P00734, K611A); test: as above; settings: overnight 25 °C
Summary of the method: as §1

[16] = molecular target: K240A thrombin (Homo sapiens, UniProt P00734, K615A); test: as above; settings: overnight 25 °C
Summary of the method: as §1

[17] = test system: human plasma; test: Human plasma clotting assay, activated partial thromboplastin time
Summary of the method: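 APTT on a fibrometer using a one-stage recalcification assay. Citrated human plasma, test compound or vehicle, and pre-warmed 0.2% ellagic acid were mixed and incubated 4 min. Clotting was started with 25 mM CaCl2 at 37 °C and clotting time recorded. Run in duplicate. A quadratic trend line gave the concentration that doubles APTT.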

[18] = test system: human plasma; test: Human plasma clotting assay, prothrombin time; settings: citrated human plasma
Summary of the method: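 PT on a fibrometer using a one-stage recalcification assay. Test compound or vehicle was mixed with citrated human plasma and incubated 30 s at 37 °C. Pre-warmed reconstituted thromboplastin was then added and clotting time recorded. Run in duplicate. A quadratic trend line gave the concentration that doubles PT.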

[19] = [9a] 0.63 μM, 2 hr incubation at 37°C
[20] = [9a] 0.63 μM, overnight incubation at 25°C
[21] = [9a] 1.53 μM, 2 hr incubation at 37°C
[22] = [9a] 1.80 μM, overnight incubation at 25°C
[23] = [9a] 3.60 μM, 2 hr incubation at 37°C
[24] = [9a] 3.60 μM, overnight incubation at 25°C
[25] = [9a] 9.90 μM, 2 hr incubation at 37°C
[26] = Heparin (UFH) 4.2 μM, overnight 25 °C
[27] = Heparin (UFH) 25.0 μM, overnight 25 °C
[28] = Heparin (UFH) 42.6 μM, overnight 25 °C
[29] = Hirugen peptide (HirP) 5 nM, overnight 25 °C
[30] = Hirugen peptide (HirP) 15 nM, overnight 25 °C
[31] = Octasaccharide H8 1.0 μM, overnight 25 °C
[32] = Octasaccharide H8 3.0 μM, overnight 25 °C
[33] = Octasaccharide H8 10 μM, overnight 25 °C
[34] = Octasaccharide H8 20 μM, overnight 25 °C
[35] = γ′-Fibrinogen peptide (FibP) 0.2 μM, overnight 25 °C
[36] = γ′-Fibrinogen peptide (FibP) 0.65 μM, overnight 25 °C
[37] = γ′-Fibrinogen peptide (FibP) 2.0 μM, overnight 25 °C
[38] = γ′-Fibrinogen peptide (FibP) 6.5 μM, overnight 25 °C

Compound: CCOC(=O)c1c(C)oc2cc(OC)c(OCc3oc4cc(OC)c(OCc5oc6cc(OC)c(OS(=O)(=O)[O-])cc6c5C(=O)OCC)cc4c3C(=O)OCC)cc12.[Na+] [9a]
- logIC50 [1]: −6.17 ± 0.03
- reduction in KM and VMAX ([2]; 25 °C): 0.86–1.2 fold per μM
- reduction in KM and VMAX ([2]; 37 °C): 0.4–0.6 fold per μM
- Km ([2]; [9a] 0.36 μM, overnight incubation at 25°C): 11.1 ± 2.5 µM
- Km [2, 19]: 6.7 ± 2.3 µM
- VMAX [2, 19]: 72 ± 8 mAU/min
- Km [2, 20]: 7.7 ± 1.3 µM
- VMAX [2, 20]: 69 ± 3 mAU/min
- Km [2, 21]: 2.2 ± 0.8 µM
- VMAX [2, 21]: 30 ± 2 mAU/min
- Km [2, 22]: 3.2 ± 0.5 µM
- VMAX [2, 22]: 35 ± 1 mAU/min
- Km [2, 23]: 2.7 ± 0.6 µM
- VMAX [2, 23]: 25 ± 1 mAU/min
- Km [2, 24]: 3.1 ± 0.6 µM
- VMAX [2, 24]: 19 ± 1 mAU/min
- Km [2, 25]: 1.9 ± 0.6 µM
- VMAX [2, 25]: 15 ± 0.8 mAU/min
- mechanism of thrombin inhibition ([2]; both incubation conditions): primarily uncompetitive
- logIC50 ([3]; 0 μM competitor): −6.17 ± 0.03
- ΔY ([3]; 0 μM competitor): 79 ± 9%
- HS [3, 26]: 2.2 ± 0.4
- ΔY [3, 26]: 71 ± 7%
- HS ([3]; Heparin (UFH) 12.8 μM, overnight 25 °C): 1.8 ± 0.2
- HS [3, 27]: 1.7 ± 0.2
- ΔY [3, 27]: 81 ± 10%
- HS [3, 28]: 1.2 ± 0.2
- ΔY [3, 28]: ~90 ^c %
- ΔY ([3]; Hirugen peptide (HirP) 3 nM, overnight 25 °C): 44 ± 2%
- HS [3, 29]: 2.4 ± 0.3
- ΔY [3, 29]: 46 ± 2%
- HS [3, 30]: 3.0 ± 0.7
- ΔY [3, 30]: 43 ± 1%
- HS [3, 31]: 2.3 ± 0.3
- ΔY [3, 31]: 58 ± 3%
- HS [3, 32]: 2.6 ± 0.6
- ΔY [3, 32]: 54 ± 4%
- HS [3, 33]: 2.8 ± 0.4
- ΔY [3, 33]: 50 ± 2%
- HS [3, 34]: 2.6 ± 0.5
- ΔY [3, 34]: 49 ± 2%
- HS [3, 35]: 2.4 ± 0.3
- ΔY [3, 35]: 73 ± 8%
- HS [3, 36]: 2.1 ± 0.3
- ΔY [3, 36]: 71 ± 8%
- HS [3, 37]: 3.3 ± 0.6
- ΔY [3, 37]: 67 ± 4%
- HS [3, 38]: 2.1 ± 0.6
- ΔY [3, 38]: 65 ± 7%
- HS [4]: 3.4 ± 0.5 ^b
- ΔY [4]: 49 ± 2%
- HS [5]: 1.8 ± 0.3
- ΔY [5]: 66 ± 6%
- HS [6]: 2.6 ± 0.5
- ΔY [6]: 47 ± 3%
- HS [7]: 2.1 ± 0.6
- ΔY [7]: 55 ± 6%
- HS [8]: 1.8 ± 0.5
- ΔY [8]: 65 ± 11%
- HS [9]: 1.1 ± 0.3
- ΔY [9]: 61 ± 8%
- HS [10]: 2.1 ± 0.2
- ΔY [10]: 59 ± 3%
- HS [11]: 2.4 ± 0.7
- ΔY [11]: 62 ± 8%
- ΔY [12]: 37 ± 3%
- fold loss in potency (defect) vs recombinant wild-type ([13]; Arg233Ala thrombin): ~ 3 fold
- ΔY ([13]; R233A, overnight 25 °C): 44 ± 2%
- ΔY [14]: 50 ± 1%
- HS [15]: 3.0 ± 0.3
- ΔY [15]: 52 ± 1%
- HS [16]: 2.3 ± 0.4
- ΔY [16]: 49 ± 3%
- times less potent in plasma anticoagulation than sulfated LMWLs ([17]; LMWLs from ref 15): 10 times
- concentration required for a 2-fold increase in APTT ([17]; citrated human plasma): 139 µM
- concentration required for a 2-fold increase in PT [18]: 568 µM

Compound: CCOC(=O)c1c(C)oc2cc(OC)c(OCc3oc4cc(OC)c(OCc5oc6cc(OC)c(OCc7oc8cc(OC)c(OS(=O)(=O)[O-])cc8c7C(=O)OCC)cc6c5C(=O)OCC)cc4c3C(=O)OCC)cc12.[Na+] [compound 17]
- HS (Hill slope) [1]: 1.0 ^c
- logIC50 [1]: −3.80 ± 0.15
- fold decrease in potency from 9a ([1]; ratio of IC50s): ~236 fold and 225 fold

Compound: CCOC(=O)c1c(C)oc2cc(OC)c(OCc3oc4cc(OC)c(OCc5oc6cc(OC)c(OS(=O)(=O)[O-])cc6c5C(=O)OC)cc4c3C(=O)OCC)cc12.[Na+] [9b]
- HS (Hill slope) [1]: 1.0 ^c
- logIC50 [1]: −5.69 ± 0.13
